Results pooled from the literature.

SMILES	target or system	assay	test system	conditions	quantity	result
COc1c(N2C[C@@H]3CCCN[C@@H]3C2)c(F)cc2c(=O)c(C(=O)O)cn(C3CC3)c12	Escherichia coli	microbial growth	ATCC25922		MIC	0.03 µM
O=c1ccc2nc3ccc(OCc4ccc([N+](=O)[O-])o4)cc3oc-2c1	Staphylococcus aureus	microbial growth	MRSA	24 h	MIC	> 32 µg/mL
Oc1c(Cl)cc(Cl)cc1-c1[nH]c(Cl)c(Cl)c1Cl	Staphylococcus aureus	microbial growth	BAA44 MRSA		MIC	0.06 µM
N.N.[Cl][Pt][Cl]	HK-2	cell growth or viability, MTT		72 h	IC50	7.59 µM
O=c1ccc2nc3ccc(O)cc3oc-2c1	Escherichia coli	microbial growth		24 h	MIC	> 32 µg/mL
COc1c(N2CC3CCCNC3C2)c(F)cc2c(=O)c(C(=O)OCc3cnc([N+](=O)[O-])s3)cn(C3CC3)c12 (centres unmarked)	Escherichia coli	microbial growth	ATCC25922		MIC	0.09 µM
Oc1c(Br)cc(Br)cc1-c1[nH]c(Br)c(Br)c1Br	Staphylococcus aureus	microbial growth	ATCC29213 MSSA		MIC	0.58 µM
CN[C@H](CC(C)C)C(=O)N[C@H]1C(=O)N[C@@H](CC(N)=O)C(=O)N[C@H]2C(=O)N[C@H]3C(=O)N[C@H](C(=O)N[C@H](C(=O)O)c4cc(O)cc(O)c4-c4cc3ccc4O)[C@H](O)c3ccc(c(Cl)c3)Oc3cc2cc(c3O[C@@H]2O[C@H](CO)[C@@H](O)[C@H](O)[C@H]2O[C@H]2C[C@](C)(N)[C@H](O)[C@H](C)O2)Oc2ccc(cc2Cl)[C@H]1O	Staphylococcus aureus	microbial growth, broth dilution	MRSA	24 h, drug-resistant strain	MIC	0.67 µM
